Compound activity as filed in PubChem BioAssay.
This is a sample that favours compounds with a hit; in the whole collection about 3.1% have one here.
OX1R antag-1: blocks the human orexin 1 receptor; O43613; CHO/OX1R cells, Fluo-8 calcium fluorescence, orexin A; inhibition, % at 5 µM; 330,000 compounds, 0.43% hits;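 active = inhibition above its plate's threshold, mean inhibition of all tested compounds on the plate plus 3 SD, cut at about 37% in these data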
CHO parental Ca: signal in parental CHO cells, OX1R antagonist counter-screen; inhibition, % at 5.6 µM; parental CHO-K1, ATP-induced calcium, Fluo-8 fluorescence; AID 463079; 330,000 compounds, 0.63% hits;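 active = inhibition above that plate's mean sample inhibition plus 3 SD, cut at about 26% in these data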
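Material – parental CHO cells · Reagent – ATP stimulus · Compound – single nominal dose of 5.6 µM per compound · Detection – Fluo-8 fluorescence · Read-out basis – percent inhibition of calcium signal · Controls – ATP-challenged DMSO wells low, unchallenged DMSO wells high · Repeats – no replicates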
GalR3 antag: human GalR3 antagonism; O60755; HEK293 GalR3-CNG cAMP membrane potential fluorescence; galR3 body fused to GalR1 C-terminus; inhibition, % at 3 µM; 360,000 compounds, 0.44% hits; AID 651719;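 active = inhibition above the screen-wide average plus 3 SD, cut at about 13% in these data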;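 also: forskolin and galanin both at EC90 stimulate the cells; cAMP rise reported by CNG channel membrane potential dye signal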
Target sequence (O60755 1-299 limits assumed): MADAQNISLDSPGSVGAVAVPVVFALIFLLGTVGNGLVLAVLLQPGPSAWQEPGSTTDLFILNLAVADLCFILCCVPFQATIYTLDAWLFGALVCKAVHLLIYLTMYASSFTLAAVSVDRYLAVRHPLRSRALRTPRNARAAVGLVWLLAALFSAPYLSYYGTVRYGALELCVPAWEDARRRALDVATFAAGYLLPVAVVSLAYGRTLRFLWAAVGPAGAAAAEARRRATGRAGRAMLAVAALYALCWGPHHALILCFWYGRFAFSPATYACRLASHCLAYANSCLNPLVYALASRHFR
OX1R antag-2: blocks the human orexin 1 receptor; OX1R-expressing cells, FRET antagonist read-out; 330,000 compounds, 1.8% hits; inhibition, % at 6.6 µM; in the data active = inhibition mostly above about 38%, no sharp cut-off; inactive = mostly below about 40%
GPR7 antagonist: blocks human GPR7 receptor signaling. P48145. GPR7-expressing cells, fluorescence antagonist assay. inhibition, % at 4.4 µM. 290,000 compounds, 1.1% hits; in the data active = inhibition above about 16%, passing the limit was not always enough;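 also: cells stimulated with the agonist NPW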
Target sequence (P48145 whole entry, looked up): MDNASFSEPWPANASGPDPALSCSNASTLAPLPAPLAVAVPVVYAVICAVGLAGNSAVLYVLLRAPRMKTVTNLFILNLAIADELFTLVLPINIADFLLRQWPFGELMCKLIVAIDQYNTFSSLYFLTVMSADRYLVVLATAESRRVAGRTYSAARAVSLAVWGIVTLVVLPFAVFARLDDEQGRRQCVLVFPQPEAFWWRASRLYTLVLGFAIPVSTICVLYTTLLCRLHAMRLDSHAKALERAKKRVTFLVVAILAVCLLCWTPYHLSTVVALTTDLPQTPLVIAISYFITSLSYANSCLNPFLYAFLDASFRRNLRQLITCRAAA
OX1R Ca confirm: confirmation of human orexin 1 receptor antagonists; shares compounds with OX1R antag-1; CHO/OX1R cells, orexin A calcium Fluo-8 fluorescence; inhibition, % at 5 µM; 1,100 compounds, 38% hits; AID 492963; in the data active = inhibition above about 29%
CHO Ca counter: signal in parental CHO cells, OX1R antagonist counter-screen. shares compounds with OX1R antag-1. inhibition, % at 5.6 µM. parental CHO-K1, ATP-induced calcium, Fluo-8 fluorescence. 1,100 compounds, 9.3% hits. AID 492965;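 active = inhibition above a per-plate limit, the mean inhibition of that plate's test compounds plus 3 SD, cut at about 25% in these data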
OX1R HTRF conf: confirmation of human orexin 1 receptor antagonists, HTRF format; shares compounds with OX1R antag-2; OX1R-expressing cells, HTRF antagonist assay; inhibition, % at 6.6 µM; 1,800 compounds, 49% hits; AID 492964; in the data active = inhibition above about 55%;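 also: CHO cells expressing OX1R stimulated with orexin A at about EC80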
CHO-K1 HTRF: counter-screen: parental CHO-K1 HTRF response. shares compounds with OX1R antag-2. parental CHO-K1 cells, HTRF counterscreen. inhibition, % at 6.6 µM. 1,800 compounds, 48% hits; in the data active = inhibition above about 17%
Hits are given with their value; n = inactive; x = no result shown.

SMILES | OX1R antag-1 | CHO parental Ca | GalR3 antag | OX1R antag-2 | GPR7 antagonist | OX1R Ca confirm | CHO Ca counter | OX1R HTRF conf | CHO-K1 HTRF
Cc1cc(C)cc(N(C(=O)Cc2cccs2)C(C(=O)NC2CCCC2)c2ccc(C)o2)c1 (centres undefined) | n | n | n | n | n | x | x | x | x
COc1cccc(OC)c1C(=O)Nc1cccc(NC(=O)c2cccs2)c1 | n | n | n | n | n | x | x | x | x
COc1ccc(-c2cccc3[nH]c4c(c23)CCN2C(=O)[C@H]3[C@H](C)ON(C)[C@H]3C[C@@H]42)cc1 | x | x | n | x | x | x | x | x | x
CCC(=O)Nc1cc(NC(=O)CSc2ncc(-c3ccc(F)cc3)n2Cc2ccco2)ccc1C | 49.8 | n | n | 83.9 | n | 36.3 | n | 63.1 | n
CN(/N=C/c1cc([N+](=O)[O-])ccc1O)c1ccccc1 | 49.5 | n | n | 73.0 | n | 47.5 | n | 93.1 | n
CCc1ccc(/C=C2/Sc3ccccc3N(CC(=O)NCCCOC)C2=O)cc1 | n | n | x | n | n | x | x | x | x
COc1cccc(C(=O)Nc2nnc(S(=O)(=O)Nc3cccc(C)c3)s2)c1 | n | n | x | 89.5 | n | 41.4 | n | 74.9 | n
C[C@H](CO)N1C[C@H](C)[C@@H](CN(C)C(=O)Nc2ccccc2)Oc2ccc(NC(=O)c3ccncc3)cc2C1=O | n | n | n | n | x | x | x | x | x
CCCCNC(=O)CCC(=O)NNc1nc2ccccc2c2nc(C)nn12 | n | n | n | n | n | x | x | x | x
Cc1ccc(-c2csc(NC(=O)c3cc([N+](=O)[O-])ccc3N3CCOCC3)n2)cc1 | n | n | n | n | n | x | x | x | x
O=C(COc1ccc2ccc(=O)oc2c1)Nc1cccc(S(=O)(=O)N2CCCCC2)c1 | n | n | n | n | x | n | n | x | x
Nc1cc(C(=O)OCC(=O)N2CCCC2=O)ccc1Cl | n | n | n | n | x | x | x | x | x
Cc1ccc(C)c(N(CC(=O)NC2CCCC2)C(=O)c2oc(C(C)(C)C)cc2C)c1 | 94.7 | n | n | 63.2 | n | 47.2 | n | 71.2 | n
O=C(NCC1CCN(C(=O)C(=O)c2cc3ccccc3o2)CC1)c1ccc2c(c1)OCC2 | x | x | n | x | x | x | x | x | x
CC(C)=CCC[C@H](C)C[C@@H]1CC2=C(C(=O)OC(C)(C)O2)[C@@H](c2ccc(F)cc2)O1 | x | x | n | x | x | x | x | x | x
NC(=O)c1ccc(-n2nnnc2SCC(=O)NC2CCCCC2)cc1 | n | n | n | n | n | x | x | x | x
O=C(CSc1nc2ccccc2o1)Nc1ccccc1N1CCOCC1 | n | n | n | n | n | x | x | x | x
COc1ccc(/C=N/NC(=O)c2nnn(-c3nonc3N)c2CN(C)c2ccccc2)cc1 | 44.4 | n | n | 49.6 | n | 31.2 | n | 83.0 | n
CCCC(C)c1nnc(NC(=O)C2CC(=O)N(CCc3ccc(F)cc3)C2)s1 (centres undefined) | n | n | n | n | n | x | x | x | x
c1ccc2nc(-c3nc4ccccc4o3)ccc2c1 | n | n | n | 96.8 | n | 45.6 | n | 97.8 | n
O=C(Nc1sc2c(c1C(=O)NCC1CCCO1)CCCC2)c1cccs1 (centres undefined) | 48.0 | n | n | 40.0 | n | n | n | n | n
Cc1cccc(NC(=O)CN2CCN(C(=O)c3cnn(Cc4ccccc4)c3)CC2)c1C | n | n | n | n | x | x | x | x | x
O=S(=O)(CCOc1ccccc1)c1nc2ccccc2[nH]1 | n | n | n | 85.7 | n | n | n | n | n
COc1cc(OC)c(NC(=O)c2ccccc2F)cc1Cl | n | n | n | 89.0 | n | 35.0 | n | 81.9 | n
O=S(c1ccc2ccccc2c1)c1cnns1 (centres undefined) | n | n | n | n | n | x | x | x | x
SMILES | OX1R antag-1 | CHO parental Ca | GalR3 antag | OX1R antag-2 | GPR7 antagonist | OX1R Ca confirm | CHO Ca counter | OX1R HTRF conf | CHO-K1 HTRF
COC(=O)[C@H](CC(C)C)NS(=O)(=O)N(Cc1ccccc1)[C@@H](CC(C)C)C(=O)OC | n | n | n | 48.3 | x | n | n | n | n
CSc1nc2ccc3nc(NC(=O)c4cccs4)sc3c2s1 | 56.4 | n | n | 81.0 | n | 84.8 | n | 94.8 | n
CCC(C)(C)n1nnnc1C(c1cc2cc(C)cc(C)c2[nH]c1=O)N1CCN(Cc2ccc3c(c2)OCO3)CC1 (centres undefined) | x | x | n | x | n | x | x | x | x
COc1ccc(Cl)cc1C(=O)OCC(=O)NCCNC(=O)COC(=O)c1cc(Cl)ccc1OC | n | n | n | 58.8 | n | n | 41.8 | 70.7 | n
COc1ccc(CCNC(=O)COc2ccc(-c3ccccc3)cc2)cc1OC | n | n | n | 74.9 | n | 38.0 | 38.7 | 82.1 | n
CCCCNC(=O)CCC(=O)NNc1nc2ccccc2c2nc(-c3ccccc3)nn12 | n | n | n | 76.9 | n | 33.2 | n | 92.2 | n
Cc1ccc(/C=N/NC(=O)c2cccs2)cc1[N+](=O)[O-] | n | n | n | 109.3 | n | n | n | 92.0 | n
COc1cccc(NC(=O)CN2C(=O)C(c3ccc(C)cc3)=NC23CCCCCC3)c1 | 41.4 | n | n | 75.2 | n | 47.4 | n | 87.2 | n
CN(Cc1c(C(=O)N/N=C/c2ccccc2)nnn1-c1nonc1N)c1ccccc1 | 57.9 | n | n | 71.8 | n | 36.4 | n | 83.0 | n
O=C(Nc1c[nH]c(=O)[nH]c1=O)c1ccc2c(c1)C(=O)N(c1cccc([N+](=O)[O-])c1)C2=O | x | x | n | x | n | x | x | x | x
Cc1nc2c(ccc3nc(NC(=O)Cc4cccc5ccccc45)sc32)s1 | 56.2 | n | n | 90.3 | n | 63.6 | n | 89.9 | n
CC(=O)N1CCN(C(=O)c2cc(C)oc2C)CC1 | n | n | n | n | x | x | x | x | x
O=C(c1ccncc1)c1ccc(N2CCN(C3CC(=O)N(Cc4ccccc4)C3=O)CC2)cc1 (centres undefined) | n | n | n | 70.7 | n | n | n | n | n
CCN(CC)c1ccc2cc(-c3nc4ccccc4n3C)c(=O)oc2c1 | 95.1 | n | n | 82.6 | 17.0 | 84.1 | n | 88.9 | n
N#Cc1ccccc1OCC(=O)Nc1cccc(S(=O)(=O)N2CCCCCC2)c1 | n | n | n | n | x | n | n | x | x
O=C(CCN=C1NS(=O)(=O)c2ccccc21)OCc1cccc(Cl)c1 | n | n | n | n | x | x | x | x | x
Cc1cccc(N2CCN(C3=NC(=O)C(Cc4ccccc4)S3)CC2)c1 (centres undefined) | n | n | n | n | n | x | x | x | x
CN(CC(O)Cn1c2ccccc2c2ccccc21)S(C)(=O)=O (centres undefined) | n | n | n | n | n | x | x | x | x
O=C(CCCN1C(=O)/C(=C/c2cccs2)SC1=S)Nc1cccc(O)c1 | 45.2 | n | n | 66.9 | n | 32.9 | n | 58.6 | n
CC(C)C1CC(O)(C2(O)CCCCC2)ON1 (centres undefined) | n | n | n | n | n | x | x | x | x
COc1ccc(-c2cc3nc(-c4ccccc4)cc(N4CCC5(CC4)OCCO5)n3n2)cc1 | 67.2 | n | n | 49.8 | n | 31.4 | n | 68.4 | n
COc1ccc(CCNc2cc(=O)[nH]c(N)n2)cc1 | 76.0 | n | x | 86.1 | n | n | n | 55.3 | n
